Results as given in ChEMBL document CHEMBL1125824, “New pepstatin analogues: synthesis and pepsin inhibition” (J Med Chem, 1991).

Assays:
[1] = biological target: T1, Pepsin A (Sus scrofa, UniProt P00791); assay: Compound was measured for the apparent inhibition constant at pepsin
Procedure, shortened: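 Apparent Ki from the pepsin–hemoglobin assay: pH 2.0 KCl–HCl buffer, 30 min total at 37 °C, perchloric acid quench, A280 of supernatant minus blank. IC50 came from % inhibition vs log [inhibitor], four replicates at ≥5 concentrations. Ki(app) was calculated as IC50 − 0.5[E]0, where [E]0 is the enzyme concentration.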

[2] = biological target: T1, Pepsin A; assay: Compound was measured for the inhibition of pepsin hydrolysis of hemoglobin.
Procedure, shortened: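 Porcine pepsin acting on hemoglobin substrate (0.5% solution) with inhibitor in 0.02 M KCl–HCl, pH 2.0. Substrate and inhibitor were preincubated 3 min at 37 °C, then enzyme was added for 27 min at 37 °C. The reaction was quenched with 1.5 M perchloric acid, protein was spun out, and A280 was read minus a no-enzyme blank. Four replicates at ≥5 concentrations; IC50 from % inhibition vs log concentration.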

T1 sequence (P00791 whole entry): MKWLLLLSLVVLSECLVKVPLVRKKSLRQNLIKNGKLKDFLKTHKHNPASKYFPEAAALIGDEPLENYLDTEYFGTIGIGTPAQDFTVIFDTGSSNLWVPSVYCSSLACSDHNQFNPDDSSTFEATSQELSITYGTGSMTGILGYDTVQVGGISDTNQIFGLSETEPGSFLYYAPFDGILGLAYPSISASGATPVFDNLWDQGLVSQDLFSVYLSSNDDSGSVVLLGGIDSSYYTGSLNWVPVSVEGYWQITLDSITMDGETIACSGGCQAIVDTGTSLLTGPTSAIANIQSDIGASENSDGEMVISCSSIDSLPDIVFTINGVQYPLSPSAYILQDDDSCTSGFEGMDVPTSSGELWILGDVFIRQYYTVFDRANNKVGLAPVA

Row | Compound | Ki [1] [µM] | IC50 [2] [µM]
1 | CCCCC(NC(=O)[C@@H](NC(=O)[C@@H](NC(=O)OCc1ccccc1)C(C)C)C(C)C)C(O)CC(=O)O (stereo partly specified) |  | 0.01
2 | CC(C)CC(NC(=O)[C@@H](NC(=O)[C@H](NC(=O)OCc1ccccc1)C(C)C)C(C)C)C(O)CC(=O)O (stereo partly specified) | 39.4 | 39.4
3 | CCCCC(NC(=O)[C@@H](NC(=O)[C@H](NC(=O)OCc1ccccc1)C(C)C)C(C)C)C(O)CC(=O)O (stereo partly specified) | 17.7 | 17.7
4 | CC(C)CC(=O)N[C@H](C(=O)N[C@H](C(=O)N[C@@H](CC(C)C)[C@@H](O)CC(=O)N[C@@H](C)C(=O)N[C@@H](CC(C)C)[C@@H](O)CC(=O)O)C(C)C)C(C)C [PEPSTATIN] |  | 0.007

Other lines, results leading:

Row | Ki [1] [µM] | IC50 [2] [µM] | Compound
5 | 1130 | 1130 | CC(C)[C@H](NC(=O)OCc1ccccc1)C(=O)N[C@H](C(=O)NC(c1ccc(O)cc1)C(O)CC(=O)O)C(C)C (stereo partly specified)
6 | 0.41 | 0.42 | CC(C)[C@H](NC(=O)OCc1ccccc1)C(=O)N[C@H](C(=O)NC(c1ccccc1)C(O)CC(=O)O)C(C)C (stereo partly specified)
7 | 0.19 | 0.2 | CC(C)CC(NC(=O)[C@@H](NC(=O)[C@@H](NC(=O)OCc1ccccc1)C(C)C)C(C)C)C(O)CC(=O)O (stereo partly specified)
8 | 1540 | 1540 | CC(C)[C@H](NC(=O)[C@H](NC(=O)OCc1ccccc1)C(C)C)C(=O)NC(c1ccc(O)cc1)C(O)CC(=O)O (stereo partly specified)
9 | 346 | 346 | CC(C)[C@H](NC(=O)[C@H](NC(=O)OCc1ccccc1)C(C)C)C(=O)NC(c1ccccc1)C(O)CC(=O)O (stereo partly specified)
